# UCH37 DUB inh: human UCH37 deubiquitinating enzyme inhibition; Q9Y5K5; purified proteasome/UCH37, Ub-AMC cleavage fluorescence; inhibition, % (no concentration beside the values); 330,000 tested, 0.33% active; AID 588478;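 active = mean inhibition over replicate wells above about 20%, limit read from the data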;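 note: 0% = compound-free wells with enzyme and 100% = wells lacking proteasome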
# Target sequence (Q9Y5K5 whole entry, looked up): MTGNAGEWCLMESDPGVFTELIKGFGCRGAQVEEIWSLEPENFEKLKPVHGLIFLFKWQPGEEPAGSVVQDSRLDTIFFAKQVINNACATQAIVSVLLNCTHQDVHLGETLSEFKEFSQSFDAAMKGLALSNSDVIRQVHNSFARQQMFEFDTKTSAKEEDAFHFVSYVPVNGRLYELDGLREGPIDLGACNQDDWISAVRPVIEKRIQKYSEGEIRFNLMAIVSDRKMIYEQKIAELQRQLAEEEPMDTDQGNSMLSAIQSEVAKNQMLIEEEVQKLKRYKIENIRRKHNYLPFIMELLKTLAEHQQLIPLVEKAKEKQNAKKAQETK
#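 System: Proteasome-associated human UCH37 deubiquitinase; Input: 0.15 nM proteasome in added enzyme buffer; Also added: Ub-AMC substrate from 1 µM stock; Incubation: 30 min compound-proteasome preincubation then 25 min substrate reaction, room temperature; Detection: fluorescence, ex 355 nm, em 460 nm; Read-out: % inhibition of Ub-AMC cleavage fluorescence; Benchmarks: no-proteasome and no-compound wells.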
# MsrA act: activates bovine MsrA enzyme; AID 602163; 360,000 tested, 0.3% active; purified bovine MsrA, absorbance read-out; activation, % at 10.6 µM; in the data active = activation above about 7.5%;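 note: 0% = vehicle and 100% = reference activator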
# Vif imaging: blocks HIV Vif function; HEK293T cells, Vif self-association by quenched fluorescence, imaging, 24 h; inhibition, % at 7.49 µM; 340,000 tested, 0.35% active; AID 602346; in the data active = inhibition above about 50%, passing the limit was not always enough
# aDG glyco up: alpha-DG glycosylation activation. Pro5-aDG cells, alpha-DG glycosylation AlphaScreen (IIH6); 0% Pro5, 100% B10-LARGE cell signal. 360,000 tested, 0.22% active. activation, % at 10 µM;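 active = activation of at least 8% versus controls, or a plate z-score of at least 8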;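 note: Pro5 are CHO cells carrying HIG-tagged alpha-DG that lacks glycosylation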
# Glyco luc inh: blocks N-linked glycosylation in D54 reporter cells; D54 ERlucT glycosylation luciferase reporter, 24 h; percent of 100 nM tunicamycin response; reporter increase, % at 12.5 µM; 360,000 tested, 0.23% active;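 active = mean luciferase reporter signal, scaled so untreated is 0 and the glycosylation-blocking control 100, at or above a set limit in every replicate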;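 note: luciferase carries N-glycosylation sites so blocking glycosylation raises the light; 0% = median of neutral control wells and 100% = median of 100 nM tunicamycin wells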
# MsrA inhibitor: bovine MsrA inhibition. purified bovine MsrA, absorbance read-out. inhibition, % at 15.5 µM. 360,000 tested, 0.75% active;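 note: 0% = vehicle wells with enzyme and 100% = reference inhibitor wells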
# MsrA conf: bovine MsrA inhibition, confirmed. shares compounds with MsrA inhibitor. inhibition, % at 15.5 µM. purified bovine MsrA, absorbance read-out. 2,300 tested, 41% active;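 note: coupled to thioredoxin reductase with NADPH and selenocystamine and DMSO as substrate; 0% = vehicle only and 100% = full effect of reference inhibitor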
# The depositor's hits bear a star; u = inconclusive; x = not tested or not shown. An excerpt weighted towards active compounds, which were near 1.9% of everything screened. Cut-off read from the data, not from the text of the source, unless noted: active = inhibition above about 4.5%; inactive = the rest.
SMILES,UCH37 DUB inh,MsrA act,Vif imaging,aDG glyco up,Glyco luc inh,MsrA inhibitor,MsrA conf
Cc1c(Cc2ccccc2)sc(NC(=O)c2ccco2)c1C(N)=O,-298,-5,-6,0,0,0,x
Cc1ccsc1C=NNC(=O)c1sccc1C,9,x,x,x,x,x,x
O=c1c2ccccc2nc(/C=C/c2ccc3c(c2)OCO3)n1CCCO,-17,-2,6,0,1,x,x
Cc1ccc(C(=O)N/N=C\c2ccc[nH]2)cn1,x,-3,1,0,1,6.6*,4
N#Cc1c(-n2cccc2/C=N/O)sc2c1CCCC2,x,-2,-1,0,0,16*,14*
COC(=O)c1[nH]c2cc(OC)c(OC)cc2c1NC(=O)Oc1ccccc1,-60,-4,-1,0,3,5.0*,1
CC(=NN=Cc1ccccc1)c1nnn(-c2nonc2N)c1C,3,x,x,x,x,x,x
Cc1[nH][nH]c(=O)c1C(c1c(C)[nH][nH]c1=O)c1cn(Cc2ccc(F)cc2)c2ccccc12,12,-1,4,0,15,x,x
O=C1OC(c2ccccc2)=N/C1=C\C=C\c1ccco1,13,-7,x,0,3,4.9*,2
CCOC(=O)C1CCN(CC(=O)c2ccc(O)c(C)c2O)CC1,-6,-9,-18,1,-3,4.7*,4
O=c1c2ccccc2sn1-c1ccc(Cl)cc1,x,5,-11,1,-2,-1,x
COc1ccccc1/C=C/C=NNC(=O)c1ccncc1,12,x,x,x,x,x,x
CC1CCN(C2=C(NS(=O)(=O)c3ccc(Br)cc3)C(=O)c3ccccc3C2=O)CC1,7,-3,-20,0,1,1,x
O=C(NN=Cc1ccccc1)c1n[nH]c2c1CCCC2,1,x,x,x,x,x,x
CC(/C=C/c1ccc2c(c1)OCO2)=N\NC(=O)C(O)c1ccccc1 (configuration not stated),x,-5,u,0,3,4.9*,5.0*
COC(=O)c1[nH]c2c(c1C(=O)OC)CCc1ccccc1-2,-446,5,x,0,3,5.6*,1
COc1cc(-c2c(-c3cc(OC)c(OC)c(OC)c3)noc2C)ccc1F,5,x,x,x,x,0,x
COC(=O)c1scc(C)c1NN=C(C)c1ccc(F)cc1,-13,x,x,x,x,x,x
O=C1C2C3C=CC(C4CC34)C2C(=O)N1N=Cc1ccc([N+](=O)[O-])s1 (configuration not stated),2,x,x,x,x,x,x
O=C1CN(C(=O)c2ccccc2)C(c2ccccc2)c2cc(F)ccc2N1 (configuration not stated),5,-3,-8,0,2,3,x
CCOC(=O)/C(=C\C=C\c1ccccc1)NC(=O)c1ccccc1,4,-13,0,-1,0,6.8*,6.1*
COc1ccc(/C=C2\SC(=O)N(CCn3cnnn3)C2=O)cc1,8,-6,2,0,1,6.3*,4
Cc1cc(/C=C(/C#N)c2cccc(F)c2)c(C)n1-c1cccnc1,7,-4,-5,0,-6,26*,27*
NC(=O)c1ccccc1OCC(=O)O,-3,-5,10,0,-1,-1,x
Cc1ccc(S(=O)(=O)NN=Cc2cn(CC(N)=O)c3ccccc23)cc1,2,x,x,x,x,x,x
SMILES,UCH37 DUB inh,MsrA act,Vif imaging,aDG glyco up,Glyco luc inh,MsrA inhibitor,MsrA conf
COc1ccc(/C=N/NC(=O)c2cc(=O)[nH]c3ccccc23)cc1OC,x,-17,-2,0,3,4.7*,3
Cc1cc2oc3ccc(NCCCN4CCOCC4)cc3c(=O)c2cc1C,2,0,-9,1,5,0,x
c1ccc(Nc2nc3ccccc3n3nnnc23)cc1,-6,-2,4,0,2,8.1*,4.9*
CN1CCc2c(sc3c2C(=O)NC(c2cn(Cc4ccccc4)c4ccccc24)N3)C1 (configuration not stated),-6,-8,4,1,-11,5.5*,0
C(=NNc1ccccn1)c1cccnc1,13,x,x,x,x,x,x
Cc1cc2oc(=O)cc(-c3cc4ccccc4o3)c2cc1O,5,-4,-19,0,-5,6.5*,4
CN(C)S(=O)(=O)c1ccc2nc(NC(=O)c3cccs3)sc2c1,5,-3,-9,-1,-8,6.2*,5.4*
Cc1ccc(/C=C/C(=O)Nc2cccc(S(=O)(=O)N3CCOCC3)c2)o1,5,-6,-12,0,0,5.0*,4.9*
COc1ccccc1NC(=O)COc1ccc(C=NNS(=O)(=O)c2ccc(C)cc2)cc1,4,x,x,x,x,x,x
O=C(CCc1n[nH]c(=O)[nH]c1=O)NN=Cc1ccc(Br)o1,3,x,x,x,x,x,x
CCN1CCN(c2nc3ccccc3nc2NS(=O)(=O)c2ccc(NC(C)=O)cc2)CC1,-51,-12,3,0,2,4.7*,2
COc1ccc(/C=C(/NC(=O)c2ccc(Br)o2)C(=O)Nc2cccc(C(=O)O)c2)cc1,x,-6,x,0,0,5.7*,4
